Measured values taken from ChEMBL document CHEMBL1134955, “Identification and structure-activity studies of novel ultrashort-acting benzodiazepine receptor agonists” (Bioorg Med Chem Lett, 2002).

What was measured:
[1] = biological target: GABA-A receptor; anion channel; experiment: Binding affinity to rat benzodiazepine receptor; format: protein-complex assay
Outline: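 Rat BZD receptor membranes incubated with 2 nM [3H]-flunitrazepam and test ligand for 90 min at 4 °C in 50 mM Tris–HCl pH 7.4 with 150 mM NaCl. Twelve-point curves made by 3-fold serial dilution from DMSO stocks, final DMSO ≤0.4%. Nonspecific binding taken with 2'-chlorodiazepam. Filtration through GF/B, ice-cold Tris washes, scintillation counting. Triplicates, at least three runs; Ki reported in nM.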

[2] = biological target: GABA-A receptor; anion channel (Rattus norvegicus) (UniProt O09028+P15431+P18506+P18508+P19969+P20236+P23574+P23576+P28471+P28473+P30191+P62813+P63079+P63138+Q91ZM7+Q9ES14); experiment: Ratio between Ki value (acid) / Ki value (ester) was determined; format: protein-complex assay
Outline: (§1)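 Ki of the acid divided by Ki of the matching ester. Both Ki values come from [3H]-flunitrazepam displacement at rat BZD receptor membranes (2 nM radioligand, 90 min, 4 °C, Tris–HCl pH 7.4 with NaCl), with triplicate 12-point curves.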

[3] = test system: Rattus norvegicus; experiment: Loss of righting reflex recovery time (initial) in rat was determined when treated with a dose of 30 mg/Kg; format: functional, organism-based
Outline: (§2)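 Rats given an iv bolus in 50% PEG/25% EtOH/25% saline. Scored for time to LRR onset, initial recovery (rights itself three consecutive times) and total recovery (walks without ataxia and pulls up three times when hung from a horizontal wire), in min.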

[4] = test system: Rattus norvegicus; experiment: Loss of righting reflex recovery time (total) in rat was determined when treated with a dose of 30 mg/Kg; format: functional, organism-based; outline: as §2
[5] = Ratio between Ki (acid) / Ki (ester) was determined; outline: as §1

| Structure (SMILES) | Ki [1] [nM] | Ratio [2] | Recovery time [3] [min] | Recovery time [4] [min] | Ratio [5] |
| --- | --- | --- | --- | --- | --- |
| O=C(CC[C@@H]1N=C(c2ccccc2F)c2ccccc2NC1=O)OCc1ccccc1 | 163 | – | – | – | – |
| CC(C)OC(=O)CC[C@@H]1N=C(c2ccccc2F)c2cc(Cl)ccc2NC1=O | 39 | 108 | – | – | – |
| COC(=O)CCN[C@@H]1N=C(c2ccccc2Cl)c2cc(Cl)ccc2NC1=O | 189 | 1 | – | – | – |
| O=C(CC[C@@H]1N=C(c2ccccc2)c2cc(Cl)ccc2NC1=O)OCc1ccccc1 | 200 | – | 15 | 22 | – |
| O=C(C[C@@H]1N=C(c2ccccc2F)c2cc(Cl)ccc2NC1=O)OCc1ccncc1 | 289 | – | – | – | – |
| COC(=O)CC[C@@H]1N=C(c2ccccc2F)c2cc([N+](=O)[O-])ccc2NC1=O | 7 | – | – | – | – |
| CCCCOC(=O)CC[C@@H]1N=C(c2ccccc2F)c2cc(Cl)ccc2NC1=O | 242 | 17 | 15 | 25 | – |
| O=C(CC[C@@H]1N=C(c2ccccc2F)c2cc(Cl)ccc2NC1=O)OCc1ccccc1 | 29 | 143 | 8 | 19 | – |
| CN1C(=O)CN=C(c2ccccc2)c2cc(Cl)ccc21 | – | – | 5 | 82 | – |
| COC(=O)CC[C@@H]1N=C(c2ccccc2F)c2cc(Cl)ccc2NC1=O | 7 | 984 | 9 | 24 | – |
| COC(=O)CNC1N=C(c2ccccc2Cl)c2cc(Cl)ccc2NC1=O (centres undefined) | 53 | 35 | – | – | – |
| O=C(C[C@@H]1N=C(c2ccccc2F)c2cc(Cl)ccc2NC1=O)OCc1ccccc1 | 176 | 76 | 13 | 17 | – |
| COC(=O)CN[C@@H]1N=C(c2ccccc2Cl)c2cc(Cl)ccc2NC1=O | 480 | 9 | – | – | – |
| O=C(C[C@H]1N=C(c2ccccc2)c2cc(Cl)ccc2NC1=O)OCc1ccccc1 | 100000 | – | – | – | – |
| Cc1ncc2n1-c1ccc(Cl)cc1C(c1ccccc1F)=NC2 [MIDAZOLAM] | 2 | – | 23 | 121 | – |
| COC(=O)CC[C@@H]1N=C(c2ccccc2F)c2ccccc2NC1=O | 92 | – | – | – | – |
| O=C(CC[C@@H]1N=C(c2ccccc2F)c2cc(Cl)ccc2NC1=O)OCc1ccncc1 | 34 | 124 | – | – | – |
| COC(=O)CCN[C@H]1N=C(c2ccccc2Cl)c2cc(Cl)ccc2NC1=O | 3 | 130 | – | – | – |
| COC(=O)CCC[C@@H]1N=C(c2ccccc2F)c2cc(Cl)ccc2NC1=O | 3 | 186 | – | – | – |
| COC(=O)CC[C@@H]1N=C(c2ccccc2)c2cc([N+](=O)[O-])ccc2NC1=O | 118 | 95 | 2 | 14 | – |
| O=C(CC[C@@H]1N=C(c2ccccc2)c2cc([N+](=O)[O-])ccc2NC1=O)OCc1ccccc1 | 124 | 91 | 2 | 3 | – |
| COC(=O)CC[C@H]1N=C(c2ccccc2F)c2cc(Cl)ccc2NC1=O | 741 | – | 2 | 4 | – |
| CCOC(=O)C[C@@H]1N=C(c2ccccc2F)c2cc(Cl)ccc2NC1=O | 45 | 297 | – | – | – |
| O=C(C[C@@H]1N=C(c2ccccc2)c2cc(Cl)ccc2NC1=O)OCc1ccccc1 | 1450 | – | 4 | 14 | – |
| COC(=O)CN[C@H]1N=C(c2ccccc2Cl)c2cc(Cl)ccc2NC1=O | 23 | 172 | – | – | – |
| COC(=O)CCNC1N=C(c2ccccc2Cl)c2cc(Cl)ccc2NC1=O (centres undefined) | 17 | 17 | – | – | – |
| COC(=O)CC[C@@H]1N=C(c2ccccc2F)c2cc(Br)ccc2NC1=O | 3 | 431 | 22 | 30 | – |
| COC(=O)C[C@@H]1N=C(c2ccccc2F)c2cc(Cl)ccc2NC1=O | 81 | – | – | – | 165 |
